How the values were obtained:
Format in all cases: toxicity, cell-based
[1] = test system: HEK-293T; assay: Incucyte cell viability with HEK293T; settings: human, 10 µM, compound concentration 10 uM; note: filed as whole numbers so only -1 and 0 and 1 occur
[2] = test system: U2OS; assay: Incucyte cell viability with U2OS; settings: human, 10 µM, compound concentration 10 uM; note: filed as whole numbers so only -1 and 0 and 1 occur
[3] = test system: Fibroblast; assay: Multiplex assay against human fibroblast
Summary of the method: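 Live cells carried four stains from seeding: Hoechst33342, BioTracker Green Microtubule Cytoskeleton Dye, MitoTracker Red and Annexin V Alexa Fluor 680. They were imaged on a CQ1 microscope at 37°C and 5% CO2 after compound addition. Using CellPathfinder machine-learning gating, cells were split into Hoechst high-intensity objects or normal cells, normal cells into healthy, pyknosed or fragmented nuclei, and pyknosed cells into mitotic or apoptotic; tubulin, mitochondrial-mass and membrane-permeability phenotypes are per cents of healthy-nucleus cells.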

[4] = 6 h, replicate number 1, timepoint 6 hours
[5] = 12 h, replicate number 1, timepoint 12 hours
[6] = 18 h, replicate number 1, timepoint 18 hours
[7] = 24 h, replicate number 1, timepoint 24 hours
[8] = 12 h, 1 µM, compound concentration 1 uM, replicate 1
[9] = 12 h, 1 µM, compound concentration 1 uM, replicate 2
[10] = 12 h, 10 µM, compound concentration 10 uM, replicate 1
[11] = 12 h, 10 µM, compound concentration 10 uM, replicate 2
[12] = 24 h, 1 µM, compound concentration 1 uM, replicate 1
[13] = 24 h, 1 µM, compound concentration 1 uM, replicate 2
[14] = 24 h, 10 µM, compound concentration 10 uM, replicate 1
[15] = 24 h, 10 µM, compound concentration 10 uM, replicate 2

Question: Which results are given for CC[C@H](Nc1ncnc2[nH]cnc12)c1nc2cccc(F)c2c(=O)n1-c1ccccc1 [IDELALISIB]?
Answer: Growth Rate [1, 4]: 0; Growth Rate [1, 5]: 0; Growth Rate [1, 6]: 0; Growth Rate [1, 7]: 0; Growth Rate ([2]; 0 h, replicate number 1, timepoint 0 hours): 0; Growth Rate [2, 4]: 0; Growth Rate [2, 5]: 1; Growth Rate ([2]; 12 h, replicate number 2, timepoint 12 hours): 0; Growth Rate [2, 6]: 0; Growth Rate [2, 7]: 0; Population Apoptotic (%) [3, 8]: 91%; Population Fragmented Nuclei (%) [3, 8]: 26%; Population Healthy Nuclei (%) [3, 8]: 56%; Population Hoechst High Intensity Objects (%) [3, 8]: 11%; Population Membrane Permeable-Phenotype (%) [3, 8]: 12%; Population Mitochondria Different-Phenotype (%) [3, 8]: 1%; Population Mitotic Cells (%) [3, 8]: 8%; Population Normal (%) [3, 8]: 88%; Population Pyknosed Nuclei (%) [3, 8]: 17%; Population Tubulin-Different-Phenotype (%) [3, 8]: 20%; Total Cell Count [3, 8]: 222; Population Apoptotic (%) [3, 9]: 50%; Population Fragmented Nuclei (%) [3, 9]: 56%; Population Healthy Nuclei (%) [3, 9]: 34%; Population Hoechst High Intensity Objects (%) [3, 9]: 30%; Population Membrane Permeable-Phenotype (%) [3, 9]: 6%; Population Mitochondria Different-Phenotype (%) [3, 9]: 26%; Population Mitotic Cells (%) [3, 9]: 50%; Population Normal (%) [3, 9]: 69%; Population Pyknosed Nuclei (%) [3, 9]: 9%; Population Tubulin-Different-Phenotype (%) [3, 9]: 53%; Total Cell Count [3, 9]: 63; Population Apoptotic (%) [3, 10]: 58%; Population Fragmented Nuclei (%) [3, 10]: 26%; Population Healthy Nuclei (%) [3, 10]: 59%; Population Hoechst High Intensity Objects (%) [3, 10]: 10%; Population Membrane Permeable-Phenotype (%) [3, 10]: 14%; Population Mitochondria Different-Phenotype (%) [3, 10]: 0%; Population Mitotic Cells (%) [3, 10]: 41%; Population Normal (%) [3, 10]: 89%; Population Pyknosed Nuclei (%) [3, 10]: 13%; Population Tubulin-Different-Phenotype (%) [3, 10]: 4%; Total Cell Count [3, 10]: 199; Population Apoptotic (%) [3, 11]: 50%; Population Fragmented Nuclei (%) [3, 11]: 58%; Population Healthy Nuclei (%) [3, 11]: 33%; Population Hoechst High Intensity Objects (%) [3, 11]: 34%; Population Membrane Permeable-Phenotype (%) [3, 11]: 18%; Population Mitochondria Different-Phenotype (%) [3, 11]: 31%; Population Mitotic Cells (%) [3, 11]: 50%; Population Normal (%) [3, 11]: 65%; Population Pyknosed Nuclei (%) [3, 11]: 8%; Population Tubulin-Different-Phenotype (%) [3, 11]: 25%; Total Cell Count [3, 11]: 73; Population Apoptotic (%) [3, 12]: 59%; Population Fragmented Nuclei (%) [3, 12]: 27%; Population Healthy Nuclei (%) [3, 12]: 54%; Population Hoechst High Intensity Objects (%) [3, 12]: 12%; Population Mitochondria Different-Phenotype (%) [3, 12]: 5%; Population Mitotic Cells (%) [3, 12]: 40%; Population Normal (%) [3, 12]: 87%; Population Pyknosed Nuclei (%) [3, 12]: 17%; Population Tubulin-Different-Phenotype (%) [3, 12]: 15%; Total Cell Count [3, 12]: 211; Population Apoptotic (%) [3, 13]: 40%; Population Fragmented Nuclei (%) [3, 13]: 56%; Population Healthy Nuclei (%) [3, 13]: 30%; Population Hoechst High Intensity Objects (%) [3, 13]: 35%; Population Membrane Permeable-Phenotype (%) [3, 13]: 0%; Population Mitochondria Different-Phenotype (%) [3, 13]: 25%; Population Mitotic Cells (%) [3, 13]: 60%; Population Normal (%) [3, 13]: 65%; Population Pyknosed Nuclei (%) [3, 13]: 12%; Population Tubulin-Different-Phenotype (%) [3, 13]: 33%; Total Cell Count [3, 13]: 60; Population Apoptotic (%) [3, 14]: 73%; Population Fragmented Nuclei (%) [3, 14]: 22%; Population Healthy Nuclei (%) [3, 14]: 59%; Population Hoechst High Intensity Objects (%) [3, 14]: 13%; Population Membrane Permeable-Phenotype (%) [3, 14]: 7%; Population Mitochondria Different-Phenotype (%) [3, 14]: 0%; Population Mitotic Cells (%) [3, 14]: 26%; Population Normal (%) [3, 14]: 86%; Population Pyknosed Nuclei (%) [3, 14]: 17%; Population Tubulin-Different-Phenotype (%) [3, 14]: 1%; Total Cell Count [3, 14]: 221; Population Apoptotic (%) [3, 15]: 0%; Population Fragmented Nuclei (%) [3, 15]: 70%; Population Healthy Nuclei (%) [3, 15]: 25%; Population Hoechst High Intensity Objects (%) [3, 15]: 22%; Population Membrane Permeable-Phenotype (%) [3, 15]: 26%; Population Mitochondria Different-Phenotype (%) [3, 15]: 6%; Population Mitotic Cells (%) [3, 15]: 100%; Population Normal (%) [3, 15]: 77%; Population Pyknosed Nuclei (%) [3, 15]: 5%; Population Tubulin-Different-Phenotype (%) [3, 15]: 33%; Total Cell Count [3, 15]: 77

— ChEMBL document CHEMBL4689842, “EUbOPEN Chemogenomics Library wave 1” (2021)
